GPR7 antag – blocks human GPR7 receptor signaling; hit rate 1.1% among 290,000; P48145; GPR7-expressing cells, fluorescence antagonist assay; inhibition, % at 4.4 µM; in the data active = inhibition above about 16%, passing the limit was not always enough;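 note: cells stimulated with the agonist NPW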
Target sequence (P48145 whole entry, looked up): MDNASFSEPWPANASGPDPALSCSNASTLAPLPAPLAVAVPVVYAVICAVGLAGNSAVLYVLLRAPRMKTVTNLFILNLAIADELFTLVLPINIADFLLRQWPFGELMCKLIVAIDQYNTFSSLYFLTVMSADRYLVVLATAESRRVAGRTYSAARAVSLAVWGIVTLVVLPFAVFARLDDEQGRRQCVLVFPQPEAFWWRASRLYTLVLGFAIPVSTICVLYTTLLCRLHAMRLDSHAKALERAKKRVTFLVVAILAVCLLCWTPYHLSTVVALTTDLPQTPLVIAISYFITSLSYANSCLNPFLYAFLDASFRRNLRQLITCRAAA
MPTP block – blocks calcium-induced mitochondrial swelling. isolated mouse mitochondria, Ca2+ swelling absorbance, 30 min. inhibition, % at 10 µM. hit rate 1.4% among 360,000. AID 602449;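 active = inhibition of 50% or more, scaled per plate between neutral and stimulator controls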
DAGLB inh – diacylglycerol lipase beta (human) inhibition | Q8NCG7 | HEK293T DAGLB membrane lysate, EnzChek fluorogenic substrate | inhibition, % at 5.17 µM | hit rate 0.059% among 340,000 | AID 504411; in the data active = inhibition above about 34%
TAAR1 antagonist – antagonists of human TAAR1 | Q96RJ0 | CHO RD-HGA16 TAAR1, Fluo-8 calcium fluorescence, antagonist | inhibition, % at 3 µM | hit rate 1.5% among 360,000;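 active = inhibition above a per-plate cutoff, the mean inhibition of test compounds on that plate plus 3 SD, cut at about 49% in these data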
Target sequence (Q96RJ0 whole entry, looked up): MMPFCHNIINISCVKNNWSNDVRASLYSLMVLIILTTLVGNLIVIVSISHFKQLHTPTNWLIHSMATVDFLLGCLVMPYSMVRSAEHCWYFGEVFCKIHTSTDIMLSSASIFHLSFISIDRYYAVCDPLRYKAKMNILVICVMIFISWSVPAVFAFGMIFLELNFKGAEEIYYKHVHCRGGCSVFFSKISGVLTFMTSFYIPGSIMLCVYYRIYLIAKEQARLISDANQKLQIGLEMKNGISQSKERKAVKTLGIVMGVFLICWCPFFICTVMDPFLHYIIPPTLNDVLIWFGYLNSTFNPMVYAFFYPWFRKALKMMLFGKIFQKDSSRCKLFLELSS
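System: RD-HGA16 CHO cells with stable hTAAR1 and Gα16 | Probe or stimulus: EC80 β-phenethylamine stimulus | Dosing: 3 µM, single point | Times: Dye loading 75 min at 37 °C, then 30 min room temperature | Measured by: Fluo-8 calcium-sensitive fluorescence | Read-out basis: % inhibition of agonist calcium response | Replicates: n of 1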
TAAR1 ag – human TAAR1 agonism; hit rate 0.99% among 360,000; CHO RD-HGA16 TAAR1, Fluo-8 calcium fluorescence; vehicle wells 0%, saturating PEA agonist 100%; AID 624467; activation, % at 3 µM;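 active = activation above the mean activation of all test compounds in the run plus 3 SD, cut at about 38% in these data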
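Signal – calcium-sensitive Fluo-8 signal, excitation 470-495, emission 515-575 nm · System – RD-HGA16 (CHO) cells co-expressing Gα16 and hTAAR1 · Incubation – 17-24 h seeding, 75 min 37 °C dye, 30 min RT · Compound dosing – 3 µM single concentration · Repeats – no replicates (n 1)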
TAAR1 nonsel count – nonselective antagonist in TAAR1 antagonist counter-screen. shares compounds with TAAR1 antagonist. counterscreen cell line, calcium fluorescence, antagonist mode. inhibition, % at 3 µM. hit rate 77% among 2,400; in the data active = inhibition above about 22%;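 note: CHO-Ga16 host cells stimulated with ATP at an EC80 level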
TAAR1 antag conf – human TAAR1 antagonism, confirmed. AID 651785. hit rate 40% among 2,400. TAAR1-expressing cells, fluorescence antagonist read-out. inhibition, % at 3 µM. shares compounds with TAAR1 antagonist; in the data active = inhibition above about 49%;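 note: CHO-Ga16 host cells challenged with agonist PEA near its EC80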
Ga16 nonsel ag – nonselective Ga16 agonism, counter-screen. hit rate 18% among 2,400. shares compounds with TAAR1 antagonist. activation, % at 3 µM. Ga16-expressing cells, calcium fluorescence, agonist counterscreen; in the data active = activation above about 12%
TAAR1 ag counter – activates human TAAR1 in antagonist counter-screen | shares compounds with TAAR1 antagonist | hTAAR1 cell line, fluorescence activation, agonist mode | activation, % at 3 µM | hit rate 2% among 2,400; in the data active = activation above about 37%;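 note: CHO cells stably expressing TAAR1 with calcium dye readout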
Large screens that a line does not name were inactive (follow-up assays come after a bar, where shown). This is a sample that favours compounds with a hit; in the whole collection about 4% have one here.

O=C(c1cccc(Cl)c1)N1CCC(=O)N([C@H](COCc2ccccc2)Cc2ccccc2)CC1	none (no result: GPR7 antag, DAGLB inh)
COc1cc2c(cc1OC)-c1nnc(-c3cccs3)n1C(C)(C)C2	TAAR1 antagonist 49.6 | TAAR1 nonsel count inactive | TAAR1 antag conf inactive | Ga16 nonsel ag inactive | TAAR1 ag counter inactive
O=C(Nc1ccccc1F)c1csc(COCCO)n1	none (no result: GPR7 antag, DAGLB inh)
CSc1ccccc1NC(=O)c1cc(-c2cccs2)on1	TAAR1 antagonist 55.4 | TAAR1 nonsel count inactive | TAAR1 antag conf inactive | Ga16 nonsel ag inactive | TAAR1 ag counter inactive
CC(=O)Nc1cccc(-c2csc(C(C)(O)c3cccc(F)c3)n2)c1 (centres undefined)	none (no result: GPR7 antag, DAGLB inh)
COc1ccc(N2CCN(C(=O)c3ccc(CS(=O)(=O)c4ccccc4C)o3)CC2)cc1	TAAR1 antagonist 51.6 | TAAR1 nonsel count 27.4 | TAAR1 antag conf inactive | Ga16 nonsel ag inactive | TAAR1 ag counter inactive
O=C1C(Cc2ccccc2)Nc2ncnc(N3CCc4ccccc4C3)c2N1Cc1ccc(Cl)cc1 (centres undefined)	none (no result: GPR7 antag, TAAR1 antagonist, TAAR1 ag)
CCS(=O)(=O)N1N=C(c2cccs2)CC1c1cc2cc(C)ccc2nc1Cl (centres undefined)	TAAR1 antagonist 50 | TAAR1 nonsel count inactive | TAAR1 antag conf inactive | Ga16 nonsel ag inactive | TAAR1 ag counter inactive
CCCCn1c(O)c(N=NC(=O)c2ccco2)c2ccccc21	TAAR1 antagonist 52 | TAAR1 nonsel count inactive | TAAR1 antag conf inactive | Ga16 nonsel ag inactive | TAAR1 ag counter inactive
C/C(=N\NC(=O)c1ccccc1OCCOc1ccccc1)c1ccccc1F	TAAR1 antagonist 60.3 (no result: GPR7 antag) | TAAR1 nonsel count inactive | TAAR1 antag conf inactive | Ga16 nonsel ag inactive | TAAR1 ag counter inactive
CCOC(=O)[C@]12CCCC=C1N(CCc1ccc(OC)c(OC)c1)C(=O)[C@H](CC(=O)NCCCCc1ccccc1)C2	none (no result: GPR7 antag, DAGLB inh)
Cc1cccn2c(=O)c3cc(C#N)c(=NC(=O)c4cccs4)n(CCCOC(C)C)c3nc12	TAAR1 antagonist 67 | TAAR1 nonsel count 24 | TAAR1 antag conf inactive | Ga16 nonsel ag inactive | TAAR1 ag counter inactive
CCC(C)(C)NC(=O)C(c1cccs1)N(C(=O)c1ccn[nH]1)c1ccccc1 (centres undefined)	none
COc1ccccc1N(C)S(=O)(=O)c1ccc(C(=O)OCC(=O)NCc2cccs2)cc1	TAAR1 antagonist 83 | TAAR1 nonsel count 38 | TAAR1 antag conf 62 | Ga16 nonsel ag inactive | TAAR1 ag counter inactive
Cc1ccc(C(=O)Nc2cccc(-c3ccc(N4CCOCC4)nn3)c2)cc1[N+](=O)[O-]	TAAR1 antagonist 60 (no result: GPR7 antag) | TAAR1 nonsel count inactive | TAAR1 antag conf inactive | Ga16 nonsel ag inactive | TAAR1 ag counter inactive
CCN1C(=O)C(CC(=O)Nc2ccc(OC)cc2)N(CCc2ccccc2)C1=S (centres undefined)	none
O=C(/C=C/c1ccccc1)NC(=S)Nc1ccc(CN2CCOCC2)cc1	TAAR1 antagonist 58 | TAAR1 nonsel count 41 | TAAR1 antag conf inactive | Ga16 nonsel ag inactive | TAAR1 ag counter inactive
CC1(C)CC(=O)C=C(c2n[nH]nc2-c2ccccc2)C1	none (no result: GPR7 antag)
O=C1NC2(CCCCCC2)C(=O)N1Cc1cccc([N+](=O)[O-])c1	TAAR1 antagonist 100.9 | TAAR1 nonsel count inactive | TAAR1 antag conf inactive | Ga16 nonsel ag inactive | TAAR1 ag counter inactive
Cc1cc2nc(-c3nnnn3C3CCCCC3)c(=O)[nH]c2cc1C	none (no result: GPR7 antag, DAGLB inh)
Cc1nc2ccc3nc(NC(=O)C4COc5ccccc5O4)sc3c2s1 (centres undefined)	TAAR1 antagonist 60.7 | TAAR1 nonsel count 28.8 | TAAR1 antag conf inactive | Ga16 nonsel ag inactive | TAAR1 ag counter inactive
COc1ccccc1N1CCN(C(=O)CCc2nnc3ccc(N4CCC(C)CC4)nn23)CC1	TAAR1 antagonist 53 | TAAR1 nonsel count 22 | TAAR1 antag conf inactive | Ga16 nonsel ag inactive | TAAR1 ag counter inactive
CC(C)C[C@H]1COc2cc(NCCCN3CCOCC3)ccc2S(=O)(=O)N1	none (no result: GPR7 antag, MPTP block, DAGLB inh)
COc1ccc(CCNC2=C(Cl)C(=O)N(CCc3ccc(OC)c(OC)c3)C2=O)cc1OC	TAAR1 antagonist 74 | TAAR1 nonsel count 44 | TAAR1 antag conf 60 | Ga16 nonsel ag inactive | TAAR1 ag counter inactive
COc1ccc(CNC(=O)c2sc(=O)n(Cc3ccc(C)cc3)c2C)cc1OC	none (no result: GPR7 antag, DAGLB inh)
O=c1c2ccc([N+](=O)[O-])cc2ncn1CCOc1cccc(Br)c1	TAAR1 antagonist 71 | TAAR1 nonsel count 30 | TAAR1 antag conf 56 | Ga16 nonsel ag inactive | TAAR1 ag counter inactive
CC(C)C(=O)N1CCN(c2ccc(NC(=O)COc3ccccc3[N+](=O)[O-])cc2)CC1	TAAR1 antagonist 72.8 (no result: DAGLB inh) | TAAR1 nonsel count 55.3 | TAAR1 antag conf 76.0 | Ga16 nonsel ag 19.9 | TAAR1 ag counter inactive
CCCCCCCCN1C(=O)[C@@H](CC(=O)N2CCSCC2)C[C@@]2(C(=O)OC)C1=C[C@H](C1CCCC1)O[C@@H]2C	none (no result: GPR7 antag, MPTP block, DAGLB inh)
CCN1CCc2c(OCc3ccc(C(=O)OC)o3)cccc2C1=O	none
Cc1cc(C)cc(C(O)c2ncc(-c3ccccc3C)[nH]2)c1 (centres undefined)	none (no result: GPR7 antag, DAGLB inh)
COc1ccc(-c2c(C)nc3c(-c4ccccn4)cnn3c2N)cc1	TAAR1 antagonist 67 | TAAR1 nonsel count 24 | TAAR1 antag conf 62 | Ga16 nonsel ag inactive | TAAR1 ag counter inactive
O=C(CNCCc1ccc(Cl)cc1)Nc1ccc(C(=O)N2CCCCC2)cc1	none
COc1ccc(-c2nc(SCC(=O)Nc3nccs3)c(-c3ccc(Cl)cc3)[nH]2)cc1	TAAR1 antagonist 68 | TAAR1 nonsel count 45 | TAAR1 antag conf 59 | Ga16 nonsel ag inactive | TAAR1 ag counter inactive
COC(=O)C(Nc1ccccc1Cl)(c1cc(C)c(O)c(C)c1)C(F)(F)F (centres undefined)	TAAR1 antagonist 83 | TAAR1 nonsel count inactive | TAAR1 antag conf inactive | Ga16 nonsel ag inactive | TAAR1 ag counter inactive
Cc1cc(OCCn2cnc3ccccc3c2=O)ccc1[N+](=O)[O-]	none
Cc1cccc(-c2noc(CCC(=O)NCc3ccccc3)n2)c1	TAAR1 antagonist 106 | TAAR1 nonsel count inactive | TAAR1 antag conf inactive | Ga16 nonsel ag inactive | TAAR1 ag counter inactive
COc1ccc(C2CC=C(C(C)=O)CN2S(=O)(=O)c2ccc(Cl)cc2)cc1 (centres undefined)	none (no result: GPR7 antag, DAGLB inh)
Cc1ccc(F)cc1NC(=O)COC(=O)C1CC2CCCC(C1)C2=O (centres undefined)	none (no result: GPR7 antag)
CC(C)[C@@H](C)/C=C/[C@@H](C)[C@H]1CC[C@@H]2[C@]1(C)CCC1[C@]23C=C[C@]2(C[C@@H](O)CC[C@]12C)N(C(=O)Cc1ccccc1)O3 (some centres undefined)	none (no result: GPR7 antag, MPTP block, DAGLB inh)
COc1ccc(CN(CC(O)COCc2ccccc2)S(=O)(=O)c2ccccc2Br)cc1OC (centres undefined)	none (no result: GPR7 antag)
